{"source": "ChEMBL document CHEMBL1799951", "about": "“FimH antagonists for the oral treatment of urinary tract infections: from design and synthesis to in vitro and in vivo evaluation” (J Med Chem, 2010)", "key": {"[1]": {"experiment": "Dissociation constant, pKa of the compound by NMR spectrometric analysis", "type": "physicochemical"}, "[2]": {"experiment": "Permeability coefficient, log Pe of the compound by PAMPA method", "type": "ADME", "method_in_brief": "(§1)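 PAMPA with GIT-0 lipid, donor analyte 50 μM at pH 5.0, 6.2 and 7.4 in quadruplicate, 16 h undisturbed incubation. Donor and acceptor quantified by UV and LC-MS.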"}, "[3]": {"experiment": "Permeability of the compound assessed as membrane retention by PAMPA method", "type": "ADME", "method_in_brief": "as §1"}, "[4]": {"experiment": "AUC (0 to 24 hrs) in urine of urinary tract infection C3H/HeN mouse model at 50 mg/kg, iv administered as single dose measured after 6 hrs by LC-MS analysis", "type": "ADME, organism-based", "parameters": "time < 24 hr, dose 50 mg/kg, route intravenous", "method_in_brief": "(§2)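 Female C3H/HeN mice (19-25 g) dosed once iv at 50 mg/kg in 100 μL PBS via tail vein. Blood and urine (10 μL) sampled at 6 min, 30 min, 1, 2, 4, 6, 8 and 24 h. Proteins precipitated with methanol, centrifuged, and supernatant quantified by LC-MS.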"}, "[5]": {"experiment": "Cmax in plasma of urinary tract infection C3H/HeN mouse model at 50 mg/kg, iv administered as single dose measured after 6 hrs by LC-MS analysis", "type": "ADME, organism-based", "parameters": "dose 50 mg/kg, route intravenous", "method_in_brief": "as §2"}, "[6]": {"experiment": "Stability of the compound in simulated gastrointestinal fluid assessed as compound remaining after 2 hrs by LC-MS analysis", "type": "physicochemical", "settings": "read-out: Stability"}, "[7]": {"tested_on": "Escherichia coli", "experiment": "Antibacterial activity against Escherichia coli […] infected in urinary tract infection C3H/HeN mouse model assessed as log reduction in bacterial CFU in urine of mouse at 50 mg/kg, po administered as single dose 1 hr before infection and measured after 3 hrs post infection", "type": "functional", "settings": "route intravenous, in the assay text read “iv administered” for “po administered”"}, "[8]": {"experiment": "Lipophilicity, log D at pH 7.4 by miniatured shake flask method", "type": "physicochemical", "settings": "buffer", "method_in_brief": "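Octanol-saturated 0.1 M phosphate pH 7.4 containing analyte at 1 μM, overlaid with octanol at two volume ratios, three wells each. Shaken 2 h at 25 °C, then centrifuged; aqueous phase measured by LC-MS. log D computed from depletion. Accepted when the ratio means agree within 0.1.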"}, "[9]": {"target": "T1, CD209 antigen (Homo sapiens) (UniProt Q9NNX6)", "T1 sequence (whole entry)": "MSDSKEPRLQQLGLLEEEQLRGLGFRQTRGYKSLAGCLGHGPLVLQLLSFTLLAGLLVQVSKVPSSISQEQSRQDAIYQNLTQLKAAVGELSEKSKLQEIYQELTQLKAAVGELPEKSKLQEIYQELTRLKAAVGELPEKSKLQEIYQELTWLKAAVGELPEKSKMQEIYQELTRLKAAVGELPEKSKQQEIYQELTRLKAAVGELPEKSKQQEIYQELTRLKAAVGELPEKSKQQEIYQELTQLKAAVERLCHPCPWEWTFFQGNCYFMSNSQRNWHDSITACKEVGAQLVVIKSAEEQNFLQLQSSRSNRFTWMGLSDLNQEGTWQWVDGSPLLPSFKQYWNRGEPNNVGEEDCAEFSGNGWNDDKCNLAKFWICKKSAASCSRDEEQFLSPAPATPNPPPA", "experiment": "Binding affinity to Fc-IgG-tagged DC-SIGN carbohydrate recognizing domain at 1 mM", "method_in_brief": "(§3)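 FimH-CRD (10 μg/mL), DC-SIGN-CRD-Fc (2.5 μg/mL) or MBP (10 μg/mL) coated overnight at 4 °C in 20 mM HEPES pH 7.4, 150 mM NaCl, 10 mM CaCl2. Competition against streptavidin-peroxidase TM-PAA polymer as in the FimH ELISA, test compounds at 1 mM. D-mannose at 50 mM as positive control.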"}, "[10]": {"target": "Mannose-binding protein C (Homo sapiens) (UniProt P11226)", "sequence (P11226 whole entry)": "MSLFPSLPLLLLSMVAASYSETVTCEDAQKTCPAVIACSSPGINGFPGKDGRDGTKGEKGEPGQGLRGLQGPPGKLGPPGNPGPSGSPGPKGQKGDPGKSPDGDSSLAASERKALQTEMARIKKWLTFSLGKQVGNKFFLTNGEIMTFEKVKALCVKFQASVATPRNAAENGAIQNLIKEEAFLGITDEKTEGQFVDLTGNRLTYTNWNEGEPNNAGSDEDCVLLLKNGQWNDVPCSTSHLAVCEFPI", "experiment": "Binding affinity to MBP at 1 mM", "method_in_brief": "as §3"}, "[11]": {"tested_on": "Liver", "experiment": "Metabolic stability of the compound in mouse liver microsomes assessed as Cyp 450-mediated degradation at 2 uM after 30 mins by LC-MS analysis in presence of NADPH", "settings": "0.5 h"}, "[12]": {"experiment": "Cmax in urine of urinary tract infection C3H/HeN mouse model at 50 mg/kg, iv administered as single dose measured after 6 hrs by LC-MS analysis", "type": "ADME, organism-based", "parameters": "dose 50 mg/kg, route intravenous", "method_in_brief": "as §2"}, "[13]": {"experiment": "Stability of the compound in simulated intestinal fluid assessed as compound remaining after 2 hrs by LC-MS analysis", "type": "physicochemical", "settings": "read-out: Stability", "method_in_brief": "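Simulated intestinal fluid (phosphate, NaOH, pancreatin, pH 6) at 37 °C, compound at 10 μM, 500 rpm. Samples at 0-120 min MeCN-quenched; LC-MS as % remaining versus initial.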"}, "[14]": {"experiment": "AUC (0 to 24 hrs) in urine of urinary tract infection C3H/HeN mouse model at 50 mg/kg, po administered as single dose measured after 6 hrs by LC-MS analysis", "type": "ADME, organism-based", "parameters": "time < 24 hr, dose 50 mg/kg, route oral", "method_in_brief": "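Female C3H/HeN mice (19-25 g) gavaged once at 50 mg/kg. Compound dissolved in DMSO and diluted in 1% Tween-80/PBS as a suspension, or given in 200 μL PBS. Blood and urine sampled at 6 min to 24 h, methanol-precipitated, and analysed by LC-MS. For the prodrug, both parent and carboxylate metabolite were measured.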"}, "[15]": {"tested_on": "Escherichia coli", "experiment": "Antibacterial activity against Escherichia coli […] infected in urinary tract infection C3H/HeN mouse model assessed as reduction in bacterial count in kidney of mouse at 50 mg/kg, iv administered as single dose 1 hr before infection and measured after 3 hrs post infection"}, "[16]": {"experiment": "Thermodynamic solubility of the compound at pH 6.5 after 24 hrs by LC-MS analysis", "type": "physicochemical", "settings": "buffer, read-out: Therm_solubility", "method_in_brief": "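1 mg solid in 250 μL 50 mM phosphate pH 6.5, sonicated 15 min, shaken 2 h at 25 °C, left 24 h. pH measured, then filtered and diluted; concentration determined by LC-MS.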"}, "[17]": {"tested_on": "Escherichia coli", "experiment": "Antibacterial activity against Escherichia coli […] infected in urinary tract infection C3H/HeN mouse model assessed as log reduction in bacterial count in kidney of mouse at 50 mg/kg, iv administered as single dose 1 hr before infection and measured after 3 hrs post infection", "type": "functional, organism-based", "parameters": "dose 50 mg/kg", "method_in_brief": "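Female C3H/HeN mice given antagonist iv (100 μL PBS, tail vein) or po as suspension, then infected. Infection: isoflurane anaesthesia, bladder emptied, 50 μL UTI89 at about 10^9-10^10 CFU/mL via transurethral catheter. Six mice per group, killed 3 h post-inoculation. Kidneys plated on EMB agar. Reduction taken against the 3 h untreated control mean; Mann-Whitney test.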"}, "[18]": {"tested_on": "Escherichia coli", "experiment": "Antibacterial activity against Escherichia coli […] infected in urinary tract infection C3H/HeN mouse model assessed as log reduction in bacterial CFU in bladder of mouse at 50 mg/kg, po administered as single dose 1 hr before infection and measured after 3 hrs post infection", "type": "functional", "settings": "route intravenous, in the assay text read “iv administered” for “po administered”"}, "[19]": {"experiment": "AUC (0 to 24 hrs) in plasma of urinary tract infection C3H/HeN mouse model at 50 mg/kg, iv administered as single dose measured after 6 hrs by LC-MS analysis", "type": "ADME, organism-based", "parameters": "time < 24 hr, dose 50 mg/kg, route intravenous", "method_in_brief": "as §2"}}, "note": "The source made the active and inactive calls. No cut-off for these calls is given here."}
{"smiles": "O=C([O-])c1ccc(-c2ccc(O[C@H]3O[C@H](CO)[C@@H](O)[C@H](O)[C@@H]3O)c(Cl)c2)cc1.[Na+]", "values": [{"measurement": "pKa", "setting": "[1]", "value": 3.98}, {"measurement": "permeability", "setting": "[2]", "value": "impermeable"}, {"measurement": "permeability", "setting": "[3]", "value": 3.5, "unit": "%"}, {"measurement": "AUC(0-t) at 24 h", "setting": "[4]", "value": 210000, "unit": "ng·h/mL"}, {"measurement": "Cmax", "setting": "[5]", "value": 39.4, "unit": "µg/mL"}, {"measurement": "remaining at 2 h", "setting": "[6]", "value": 80, "unit": "%"}, {"measurement": "FC", "setting": "[7]", "value": 2}, {"measurement": "logD", "setting": "[8]", "value": -0.77}, {"measurement": "Activity", "setting": "[9]", "value": "inactive"}, {"measurement": "Activity", "setting": "[10]", "value": "inactive"}, {"measurement": "Stability", "setting": "[11]", "value": "Stable"}, {"measurement": "Cmax", "setting": "[12]", "value": 588, "unit": "µg/mL"}, {"measurement": "remaining at 2 h", "setting": "[13]", "value": 80, "unit": "%"}, {"measurement": "AUC(0-t) at 24 h", "setting": "[14]", "value": 2700, "unit": "ng·h/mL"}, {"measurement": "Activity", "setting": "[15]", "value": "Active"}, {"measurement": "solubility thermodynamic at 24 h", "setting": "[16]", "value": "> 3000", "unit": "µg/mL"}, {"measurement": "Activity", "setting": "[17]", "value": "Active"}, {"measurement": "FC", "setting": "[18]", "value": 4}, {"measurement": "AUC(0-t) at 24 h", "setting": "[19]", "value": 20800, "unit": "ng·h/mL"}]}
